SMILES strings stand for the structures.

Common to all, as to assay type: ADME, organism-based
The nature of data set [1]: Drug level in spontaneously hypersensitive rat at 300 mg/kg, po qd for 8 days measured after 24 hrs post dose. Particulars: spontaneously hypersensitive rat (SHR), in vivo, read-out: Drug uptake. On the set-up: dose 300 mg/kg, route oral.
Data set [2] relates to Rattus norvegicus. The data set can be described thus: Increase in endogenous 20-HETE level in spontaneously hypersensitive rat kidney at 300 mg/kg, po for 8 days by LC/MS/MS analysis. On the set-up: dose 300 mg/kg, route oral. Particulars: in vivo, 192 h. In short, it runs like this: (§1)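 SHRs given daily oral doses, with kidneys analysed for endogenous epoxide/diol ratios and for 20-HETE. A parallel PK group of SHRs was sampled on the eighth day of dosing at 4 and 24 h postdose.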

The nature of data set [3]: Drug level in spontaneously hypersensitive rat at 300 mg/kg, po qd for 8 days measured after 4 hrs post dose. The conditions noted are these: spontaneously hypersensitive rat (SHR), in vivo, read-out: Drug uptake. Also noted: dose 300 mg/kg, route oral.
Data set [4] deals with Rattus norvegicus. The data set is described as follows: Increase in endogenous 14,15-EET/DHET ratio in spontaneously hypersensitive rat kidney at 300 mg/kg, po for 8 days by LC/MS/MS analysis. Also noted: dose 300 mg/kg, route oral. Particulars: in vivo, 192 h. In short, it runs like this: as §1
Data set [5] is described as follows: Half life in spontaneously hypersensitive rat at 1 mg/kg, iv and 2 mg/kg, po. Particulars: spontaneously hypersensitive rat (SHR), in vivo.
Data set [6] can be described thus: Clearance in spontaneously hypersensitive rat at 1 mg/kg, iv and 2 mg/kg, po. Particulars: spontaneously hypersensitive rat (SHR), in vivo.
The nature of data set [7]: Bioavailability in spontaneously hypersensitive rat at 1 mg/kg, iv and 2 mg/kg, po. The conditions noted are these: spontaneously hypersensitive rat (SHR), in vivo.
A short description of data set [8]: Volume of distribution at steady state in spontaneously hypersensitive rat at 1 mg/kg, iv and 2 mg/kg, po. Particulars: spontaneously hypersensitive rat (SHR), in vivo, read-out: Vdss.

Take `O=C(N[C@@H]1C[C@H]1c1ccccc1)N1CCC(c2nc(-c3ccccn3)no2)CC1`: the concentration at 24 h in data set [1] amounted to 20 µM. Also, the “fold change (FC)” value in the data set with Rattus norvegicus [2] was 2.5; in the data set with Rattus norvegicus [4], 2. For the same compound, the concentration at 4 h in data set [3] turned out to be 35 µM.

On to `O=C(NC1CC1c1ccccc1)N1CCC(c2nc(-c3ccccn3)no2)CC1` (stereo in doubt; 2d), for which the half-life in data set [5] is 1.4 h. The compound also showed a clearance in data set [6] of 29 mL/min/kg. In addition, in data set [7], the bioavailability is 77%. The Vd in data set [8] turned out to be 2.7 L/kg.

The half-life is the time in which the quantity being followed falls by half. A low value points to rapid decline. For orientation: bioavailability means dose-corrected exposure relative to a reference, in per cent.

The values are drawn from ChEMBL document CHEMBL1152451 (J Med Chem, 2009).
